Reference: ChEMBL document CHEMBL4414575, “Yangpumicins F and G, Enediyne Congeners from Micromonospora yangpuensis DSM 45577” (J Nat Prod, 2019)
In brackets after ≈: the same amount, converted by molar mass. Activity calls are given as the source filed them. No cut-off for these calls is given here.

Tests used:
Staphylococcus aureus [1] = test: Antimicrobial activity against Methicillin-resistant Staphylococcus aureus incubated for 18 hrs by resazurin staining based microbroth dilution assay; format: functional
Method in brief: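 Overnight culture diluted to 106 CFU/mL in LB broth, mixed 1:1 with compound serially diluted in LB on the plate from DMSO stock (1–512 ng/mL and 1–512 pg/mL series; vancomycin 0.03125–16 μg/mL). Incubated 37 °C for 18 h, then resazurin added to read growth; MIC taken from broth microdilution, duplicate per plate. Strain is a local hospital MRSA isolate.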

Staphylococcus aureus [2] = test: Antimicrobial activity against Staphylococcus aureus ATCC 29213 incubated for 18 hrs by resazurin staining based microbroth dilution assay; format: functional; conditions: ATCC 29213, 18 h
Method in brief: (§1)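 Strains grown overnight, diluted to 10^6 CFU/mL in LB broth. Compounds in DMSO, serially diluted in LB (pg/mL to ng/mL range), mixed 1:1 with bacterial suspension. Vancomycin is the reference, 0.03125–16 μg/mL. Plates incubated 37 °C for 18 h, then resazurin added for read-out. Duplicates per plate.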

SK-BR-3 [3] = test: Cytotoxicity against human SKBR3 cells assessed as inhibition of cell viability incubated for 72 hrs by MTT assay; format: functional, cell-based; conditions: SK-BR-3, 72 h
Method in brief: (§2)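 Cells seeded at 2,000–4,000 per well and left 24 h. They are then exposed to a range of compound concentrations for 72 h. Survival is read by adding CCK-8 solution and measuring absorbance at 450 nm. Mitomycin is the reference control.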

A549 = test: Cytotoxicity against human A549 cells assessed as inhibition of cell viability incubated for 72 hrs by MTT assay; format: functional, cell-based; conditions: A549, 72 h; method in brief: as §2
Caco-2 [4] = test: Cytotoxicity against human Caco2 cells assessed as inhibition of cell viability incubated for 72 hrs by MTT assay; format: functional, cell-based; conditions: Caco-2, 72 h; method in brief: as §2
Jurkat = test: Cytotoxicity against human Jurkat cells assessed as inhibition of cell viability incubated for 72 hrs by MTT assay; format: functional, cell-based; method in brief: as §2
SK-BR-3 [5] = test: Cytotoxicity against human SKBR3 cells assessed as inhibition of cell viability incubated for 8 hrs by rapid killing based MTT assay; format: functional
Method in brief: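 Seeding was 2,000–4,000 cells/well, with 24 h attachment. Compound exposure at varying concentrations lasted only 8 h. Viability was read by CCK-8 absorbance at 450 nm. Mean ± SD of three replicates, with curves fitted.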

Caco-2 [6] = test: Potency index, ratio of YPM G IC50 to compound IC50 for cytotoxicity against human Caco2 cells by MTT assay; format: functional
Escherichia coli = test: Antimicrobial activity against Escherichia coli incubated for 18 hrs by resazurin staining based microbroth dilution assay; format: functional; method in brief: as §1
Staphylococcus aureus [7] = test: Potency index, ratio of MIC for vancomycin to MIC for test compound for antimicrobial activity against Methicillin-resistant Staphylococcus aureus; format: functional
Method in brief: (§3)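 Overnight bacterial cultures diluted to 10^6 CFU/mL in LB broth, mixed 1:1 with LB holding serial dilutions of test compound (DMSO stocks, 1–512 pg/mL and 1–512 ng/mL series) or vancomycin (0.03125–16 μg/mL). Incubated 37 °C, 18 h, then resazurin added for read-out. Run in duplicate per plate. Index is vancomycin MIC divided by test-compound MIC.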

SK-BR-3 [8] = test: Potency index, ratio of YPM G IC50 to compound IC50 for cytotoxicity against human SKBR3 cells by MTT assay; format: functional
Staphylococcus aureus [9] = test: Potency index, ratio of MIC for vancomycin to MIC for test compound for antimicrobial activity against Staphylococcus aureus ATCC 29213; format: functional; method in brief: as §3

Row | Structure (SMILES) | MIC (Staphylococcus aureus [1]) [ng/mL] | MIC (Staphylococcus aureus [2]) [ng/mL] | IC50 (SK-BR-3 [3]) [nM] | IC50 (A549) [nM] | IC50 (Caco-2 [4]) [nM] | IC50 (Jurkat) [nM] | Activity (SK-BR-3 [5]) | Ratio IC50 (Caco-2 [6]) | MIC (Escherichia coli) [ng/mL] | Ratio IC50 (Staphylococcus aureus [7]) | Ratio IC50 (SK-BR-3 [8]) | Ratio IC50 (Staphylococcus aureus [9])
1 | O=C1c2ccccc2C(=O)c2c3c(cc(O)c21)[C@@]12O[C@@]1([C@H](O)CO)[C@H](C#C/C=C\C#C[C@H]2O)N3 | 0.002 (≈ 0.00439 nM) | 0.002 (≈ 0.00439 nM) | 24.2 | 3.41 | 55.2 | 0.62 | – | – | – | – | – | –
2 | CO[C@@]12[C@H](COC(N)=O)C3=C(C(=O)C(C)=C(N)C3=O)N1C[C@@H]1N[C@@H]12 [MITOMYCIN] | – | – | 1000 | 270 | 5800 | 430 | – | – | – | – | – | –
3 | C[C@@H](O)[C@@]12O[C@]13c1cc(O)c4c(c1N[C@H]2C#C/C=C\C#C[C@H]3O)C(=O)c1c(O)cccc1C4=O | < 0.001 | < 0.001 | 0.86 | 0.02 | 3.4 | 0.24 | Active | 10 | 0.128 (≈ 0.281 nM) | 1000000 | 10 | 1000000
4 | CN[C@H](CC(C)C)C(=O)N[C@H]1C(=O)N[C@@H](CC(N)=O)C(=O)N[C@H]2C(=O)N[C@H]3C(=O)N[C@H](C(=O)N[C@H](C(=O)O)c4cc(O)cc(O)c4-c4cc3ccc4O)[C@H](O)c3ccc(c(Cl)c3)Oc3cc2cc(c3O[C@@H]2O[C@H](CO)[C@@H](O)[C@H](O)[C@H]2O[C@H]2C[C@](C)(N)[C@H](O)[C@H](C)O2)Oc2ccc(cc2Cl)[C@H]1O [VANCOMYCIN] | – | – | – | – | – | – | – | – | > 16000 | – | – | –
5 | O=C1c2cccc(O)c2C(=O)c2c3c(cc(O)c21)[C@@]12O[C@@]1([C@H](O)CO)[C@H](C#C/C=C\C#C[C@H]2O)N3 | < 0.001 | < 0.001 | 2.56 | 0.24 | 3.16 | 0.17 | Active | 10 | 0.032 (≈ 0.0679 nM) | 1000000 | 10 | 1000000
